From ChEMBL document CHEMBL1129428 (J Med Chem, 1996) come the findings set out here.

Bounds are passed on as bounds.

Series [1] relates to Mus musculus. Briefly: Compound was tested for toxicity after intraperitoneal injection into mice by using toxicity screen test after 4 hr. Format: organism-based. The settings on record: in vivo, ip. An outline of the steps:
(§1)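 Mice injected intraperitoneally at 30, 100 and 300 mg/kg and examined 0.5 and 4 h afterwards. Each entry is the minimum dose giving activity (MES protection, scPTZ protection, or rotorod failure for neurotoxicity) in half or more of the mice. Activity is called absent if nothing occurs at 300 mg/kg.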

The test system of series [2] is Rattus norvegicus. The series is described as follows: Compound was tested for anticonvulsant activity after Oral Administration into Rats by using MES screen test after 2h,dose 12.5 mg/kg; number of rats out of four which were protected. Format: functional. An outline of the steps:
(§2)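 Rats received the compound orally. […] Rats were tested in the MES screen at 0.25, 0.5, 1, 2 and 4 h. Each value is the number of rats protected out of 4. The test followed NINDS procedures.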

Series [3] has as its system Rattus norvegicus. The series is described as follows: Compound was tested for anticonvulsant activity after Oral Administration into Rats by using MES screen test after 4h,dose 12.5 mg/kg; No activity was demonstarted. In kind it is functional, organism-based. Also noted: dose 12.5 mg/kg. Summed up:
as §2

Series [4] concerns Mus musculus. Briefly: Anticonvulsant activity after intraperitoneal injection into mice by using scPTZ screen after 0.5 hr. In kind it is functional.
Series [5] has as its system Rattus norvegicus. Briefly: Compound was tested for anticonvulsant activity after Oral Administration into Rats by using MES screen test after 0.25h,dose 12.5 mg/kg; No activity was demonstarted. Format: functional, organism-based. Also noted: dose 12.5 mg/kg. Summed up:
as §2

In series [6] the test system is Mus musculus. Briefly: Toxicity after intraperitoneal injection into mice by using toxicity screen test after 0.5 hr. In kind it is organism-based. The settings on record: in vivo, ip. Summed up:
as §1

The test system of series [7] is Rattus norvegicus. Briefly: Compound was tested for anticonvulsant activity after Oral Administration into Rats by using MES screen test after 1h,dose 12.5 mg/kg; No activity was demonstarted. Details: dose 12.5 mg/kg. In kind it is functional, organism-based. An outline of the steps: as §2
Series [8] deals with Rattus norvegicus. The series is described as follows: Compound was tested for anticonvulsant activity after Oral Administration into Rats by using MES screen test after 0.5h,dose 12.5 mg/kg; No activity was demonstarted. Format: functional, organism-based. Also noted: dose 12.5 mg/kg. An outline of the steps: as §2
Series [9] has as its system Mus musculus. The series is described as follows: Anticonvulsant activity after intraperitoneal injection into mice by using scPTZ screen test after 4 hr. Format: functional.
For series [10], the system named is Mus musculus. The series is described as follows: Anticonvulsant activity after intraperitoneal injection into mice by using MES screen test after 0.5 hr. In kind it is functional.
For series [11], the system named is Rattus norvegicus. Briefly: Compound was tested for anticonvulsant activity after Oral Administration into Rats by using MES screen test after 0.25h,dose 30 mg/kg; number of rats out of four which were protected. In kind it is functional. Summed up: as §2
Series [12] relates to Rattus norvegicus. The series is described as follows: Compound was tested for anticonvulsant activity after Oral Administration into Rats by using MES screen test after 0.5h,dose 30 mg/kg; number of rats out of four which were protected. Format: functional. Summed up: as §2
The subject of series [13] is Rattus norvegicus. Briefly: Compound was tested for anticonvulsant activity after Oral Administration into Rats by using MES screen test after 4h,dose 30 mg/kg; number of rats out of four which were protected. In kind it is functional. Summed up:
as §2

In series [14] the test system is Mus musculus. Briefly: Anticonvulsant activity after intraperitoneal injection into mice measured in a maximal electroshock scree (MES) screen. In kind it is functional. For orientation: The maximal electroshock test induces tonic seizures with an electrical stimulus.
The test system of series [15] is Rattus norvegicus. The series is described as follows: Compound was tested for anticonvulsant activity after Oral Administration into Rats by using MES screen test after 2h,dose 30 mg/kg; number of rats out of four which were protected. In kind it is functional. An outline of the steps:
as §2

The test system of series [16] is Rattus norvegicus. Briefly: Compound was tested for anticonvulsant activity after Oral Administration into Rats by using MES screen test after 1h,dose 30 mg/kg; number of rats out of four which were protected. Format: functional. An outline of the steps: as §2
The test system of series [17] is Rattus norvegicus. Briefly: Compound was tested for anticonvulsant activity after Oral Administration into rat by using MES screen test after 2 hr. In kind it is functional. Summed up: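 Rats dosed orally, typically at 50 mg/kg first, then mostly 12.5 mg/kg (some compounds at 30 mg/kg), and tested by maximal electroshock. Four rats per compound, scored at 0.25, 0.5, 1, 2 and 4 h as the number of rats protected out of 4.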

The test system of series [18] is Rattus norvegicus. Briefly: Compound was tested for anticonvulsant activity after Oral Administration into Rats by using MES screen test after 0.25h,dose 30 mg/kg; No activity was demonstarted. In kind it is functional, organism-based. Details: dose 30 mg/kg. Summed up:
as §2

Series [19] is described as follows: Compound was tested for toxicity after intraperitoneal injection into mice by using neurotoxicity screen test after 2 hr. In kind it is organism-based. As to conditions: mouse, in vivo, ip. Summed up: (§3)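 Quantitative intraperitoneal mouse testing in the MES, scPTZ or rotorod neurotoxicity screens at the peak time given for each compound (0.25–2 h). ED50 or TD50 reported in mg/kg with 95% CI and slope (SE).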

A short description of series [20]: Compound was tested for toxicity after oral administration in rat by using neurotoxicity screen test after 0.25-24 hr. Format: organism-based. As to conditions: in vivo. Summed up:
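Rat neurotoxicity after oral dosing, observed at 0.25, 0.5, 1, 2, 4, 6, 8 and 24 h (8 h omitted for one compound).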

The subject of series [21] is Rattus norvegicus. The series is described as follows: Compound was tested for anticonvulsant activity after Oral Administration into Rats by using MES screen test after 2h,dose 12.5 mg/kg; No activity was demonstarted. In kind it is functional, organism-based. Also noted: dose 12.5 mg/kg. Summed up: as §2
Series [22] deals with Rattus norvegicus. Briefly: Compound was tested for anticonvulsant activity after Oral Administration into Rats by using MES screen test after 1h,dose 12.5 mg/kg; number of rats out of four which were protected. Format: functional. Summed up:
as §2

Series [23] relates to Rattus norvegicus. The series is described as follows: Compound was tested for anticonvulsant activity after Oral Administration into Rats by using MES screen test after 4h,dose 12.5 mg/kg; number of rats out of four which were protected. In kind it is functional. An outline of the steps:
as §2

In series [24] the test system is Rattus norvegicus. Briefly: Anticonvulsant activity after oral administration into rats. Also noted: concentration or dose not given beside the values. In kind it is functional.
For series [25], the system named is Mus musculus. The series is described as follows: Compound was tested for anticonvulsant activity after intraperitoneal injection into mice by using MES screen test after 2 hr. As to conditions: ip. In kind it is functional. An outline of the steps:
as §3

Series [26] deals with Mus musculus. The series is described as follows: Compound was tested for anticonvulsant activity after intraperitoneal injection into mice by using scPTZ screen test after 2 hr. Format: functional. The settings on record: ip. Summed up:
as §3

The nature of series [27]: Protection index = TD50/ED50 (MES). As to conditions: mouse, in vivo; read-out: PI.
Series [28] relates to Rattus norvegicus. Briefly: Compound was tested for anticonvulsant activity after Oral Administration into Rats by using MES screen test after 0.25h,dose 12.5 mg/kg; number of rats out of four which were protected. In kind it is functional. An outline of the steps:
as §2

For series [29], the system named is Mus musculus. The series is described as follows: Compound was tested for anticonvulsant activity after intraperitoneal injection into mice by using scPTZ screen test after 0.5 hr. Format: functional. As to conditions: ip. Summed up: as §1
Series [30] can be described thus: Compound was tested for toxicity after intraperitoneal injection into mice by using neurotoxicity screen test after 1 hr. As to conditions: mouse, in vivo, ip. Format: organism-based. An outline of the steps:
as §3

The subject of series [31] is Mus musculus. The series is described as follows: Compound was tested for anticonvulsant activity after intraperitoneal injection into mice by using MES screen test after 0.5 hr. In kind it is functional. As to conditions: ip. Summed up: as §1

In the case of `N=C(N)N/N=C/c1ccc(Sc2ccc(F)cc2)cc1`, the Dose stood at 100 mg/kg in the series with Mus musculus [1]; 30 mg/kg with Mus musculus [4]; 100 mg/kg with Mus musculus [6]; 30 mg/kg with Mus musculus [9]; 300 mg/kg with Mus musculus [10]. The Activity with Rattus norvegicus [2] was 1; in the series on Rattus norvegicus [3] it was “No activity”; in the series with Rattus norvegicus [5] it was “No activity”; in the series on Rattus norvegicus [7], “No activity”; in the series on Rattus norvegicus [8], “No activity”.

On to `Cc1cccc(C)c1Oc1ccc(/C=N/NC(N)=O)cc1`, for which the Activity in the series with Rattus norvegicus [11] is 1; in the series with Rattus norvegicus [12], 4; with Rattus norvegicus [13], 4; in the series on Rattus norvegicus [15], 4; in the series on Rattus norvegicus [16], 4. Also, the Dose with Mus musculus [1] is 300 mg/kg; with Mus musculus [4], 30 mg/kg; in the series with Mus musculus [14] it was 100 mg/kg; with Mus musculus [6] it was 300 mg/kg; with Mus musculus [9] it was 100 mg/kg; in the series with Mus musculus [10] it was 30 mg/kg.

As to `CC/C(=N/NC(N)=O)c1ccc(Oc2ccc(Cl)cc2)cc1`, the Activity in the series with Rattus norvegicus [12] is 1; in the series with Rattus norvegicus [18] it was “No activity”; with Rattus norvegicus [13] it was 4; with Rattus norvegicus [15], 4; in the series with Rattus norvegicus [16], 4. The compound further came in with an ED50 with Rattus norvegicus [17] of 2.89 mg/kg. For the same compound, the Dose with Mus musculus [1] was determined as 100 mg/kg; in the series with Mus musculus [4] it was 300 mg/kg; with Mus musculus [6], 300 mg/kg; in the series on Mus musculus [10], 30 mg/kg. This compound came in with a TD50 at 2 h in series [19] below 100 mg/kg. This compound also gave a TD50 in [20] above 500 mg/kg.

As to `CC/C(=N/NC(N)=O)c1ccccc1Oc1ccc(F)cc1`, the Dose in the series with Mus musculus [1] was 300 mg/kg. Further, the Activity result with Rattus norvegicus [3], in the series on Rattus norvegicus [21], in the series on Rattus norvegicus [5], in the series with Rattus norvegicus [7] and in the series with Rattus norvegicus [8] was “No activity” in each case.

Turning to `NC(=O)N/N=C/c1ccc(Sc2ccc(Br)cc2)cc1`, the Activity in the series with Rattus norvegicus [22] was 3; with Rattus norvegicus [2] it was 4; in the series on Rattus norvegicus [23] it was 4; in the series with Rattus norvegicus [24], 1; in the series with Rattus norvegicus [5], “No activity”. Also, the Dose in the series on Mus musculus [1] was 300 mg/kg; in the series on Mus musculus [14], 30 mg/kg; in the series on Mus musculus [9], 300 mg/kg; in the series with Mus musculus [10] it was 100 mg/kg. The same compound had a TD50 at 2 h in series [19] of 123 mg/kg. The ED50 in the series on Mus musculus [25] was 24.4 mg/kg; with Mus musculus [26] it was above 200 mg/kg. In addition, in [27], the selectivity ratio was determined as 5.03.

With `NC(=O)N/N=C\c1ccc(OS(=O)(=O)c2ccccc2)cc1`, the Activity in the series with Rattus norvegicus [28] was 1; with Rattus norvegicus [22], 2; in the series on Rattus norvegicus [2], 4; in the series on Rattus norvegicus [23], 3; with Rattus norvegicus [24] it was 2. Also, the figures for the ED50 in the series with Mus musculus [29] and in the series on Mus musculus [31] were above 100 mg/kg and 25.3 mg/kg, respectively. The same compound came in with a TD50 at 1 h in series [30] of 113 mg/kg. In addition, the Dose in the series on Mus musculus [1] was 300 mg/kg; in the series with Mus musculus [4] it was 30 mg/kg; in the series with Mus musculus [14], 30 mg/kg; in the series with Mus musculus [6], 300 mg/kg; in the series on Mus musculus [10] it was 30 mg/kg. In addition, in series [27], the selectivity ratio amounted to 4.47.

By ED50 is commonly meant the dose that gives a 50% effect, or the effect in half of the subjects. As a reminder, the TD50 is the dose at which the toxic effect under study appears in half of the subjects.
